EP2 antag = human EP2 receptor antagonists, primary screen, TR-FRET cAMP, C6 glioma cells. AID 1422, 2008. C6 glioma cells expressing human EP2; cells stimulated with saturating PGE2. Prostaglandin E2 receptor EP2 subtype (Homo sapiens), P43116. inhibition, % at 25 µM. hit rate 0.52% among 260,000;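 active means percent inhibition above 40 after rounding to a whole number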;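 further: rat C6 glioma host cells with rolipram phosphodiesterase inhibitor present; the protocol text gives 20 µM as final concentration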
Target sequence (P43116 whole entry, looked up): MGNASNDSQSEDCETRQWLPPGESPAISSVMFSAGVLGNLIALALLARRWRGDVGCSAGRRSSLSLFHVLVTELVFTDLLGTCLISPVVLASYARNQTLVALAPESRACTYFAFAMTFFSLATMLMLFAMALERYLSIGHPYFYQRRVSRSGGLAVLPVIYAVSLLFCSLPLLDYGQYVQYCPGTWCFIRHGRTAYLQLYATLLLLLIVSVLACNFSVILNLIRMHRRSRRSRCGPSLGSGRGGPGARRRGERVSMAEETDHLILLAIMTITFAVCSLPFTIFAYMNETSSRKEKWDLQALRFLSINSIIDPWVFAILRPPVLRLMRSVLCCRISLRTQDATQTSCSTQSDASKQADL
EP2 mod = EP2 receptor modulators, cAMP readout, primary screen, cell-based, HTRF cAMP, PGE2 stimulation; AID 940, 2007; EP2-expressing cells, cAMP HTRF FRET, PGE2 co-stimulation; induction, % at 25 µM; hit rate 0.83% among 260,000;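 active means compounds whose cAMP rise, as percent of the full-agonist control response, exceeds 60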;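 further: rat C6 glioma line stably carrying human EP2 under a CMV promoter; the protocol text gives 20 µM as final concentration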
OX1R antag-1 = antagonists of human orexin 1 receptor (OX1R); Orexin/Hypocretin receptor type 1 (Homo sapiens), O43613; OX1R-expressing cells, FRET antagonist read-out; inhibition, % at 6.6 µM; hit rate 1.8% among 330,000; AID 485270, 2010; in the data active means inhibition mostly above about 38%, no sharp cut-off; inactive means mostly below about 40%
Target sequence (O43613 whole entry, looked up): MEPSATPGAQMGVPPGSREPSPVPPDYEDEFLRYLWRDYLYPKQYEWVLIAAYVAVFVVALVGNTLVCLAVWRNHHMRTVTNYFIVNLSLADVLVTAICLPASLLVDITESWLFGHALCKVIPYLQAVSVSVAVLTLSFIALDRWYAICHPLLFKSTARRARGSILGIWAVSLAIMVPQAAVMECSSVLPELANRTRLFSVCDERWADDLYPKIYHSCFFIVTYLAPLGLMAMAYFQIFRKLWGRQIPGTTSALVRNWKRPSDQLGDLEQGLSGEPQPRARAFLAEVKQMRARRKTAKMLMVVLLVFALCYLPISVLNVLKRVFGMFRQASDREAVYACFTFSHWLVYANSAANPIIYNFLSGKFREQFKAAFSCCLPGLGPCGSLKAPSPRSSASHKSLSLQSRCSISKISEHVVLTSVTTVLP
OX1R antag-2 = OX1R (HCRTR1) antagonists, primary screen, fluorescence, CHO/OX1R cells, Fluo-8 calcium, orexin A; Fluo-8 calcium fluorescence; inhibition, % at 5 µM; Orexin/Hypocretin receptor type 1 (Homo sapiens), O43613; AID 434989, 2010; hit rate 0.43% among 330,000;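 active means inhibition above its plate's threshold, mean inhibition of all tested compounds on the plate plus 3 SD, cut at about 37% in these data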
CHO parental Ca = ATP-evoked calcium signal inhibitors, parental CHO, primary screen, counter-screen for OX1R antagonist project, cell-based, fluorescence, Fluo-8 calcium dye | inhibition, % at 5.6 µM | hit rate 0.63% among 330,000 | AID 463079, 2010 | parental CHO-K1, ATP-induced calcium, Fluo-8 fluorescence;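 active means inhibition above that plate's mean sample inhibition plus 3 SD, cut at about 26% in these data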
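Test system: parental CHO cells; detection: calcium-sensitive Fluo-8 fluorescence; evaluation: percent inhibition of calcium signal; also added: ATP as calcium-mobilizing challenge; repeats: one well per compound; control set: ATP-challenged DMSO wells low, unchallenged DMSO wells high; compound: single nominal dose of 5.6 µM per compound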
GPR7 antagonist = GPR7 receptor antagonists, primary screen, cell-based, fluorescence, single concentration; Neuropeptides B/W receptor type 1 (Homo sapiens), P48145; GPR7-expressing cells, fluorescence antagonist assay; inhibition, % at 4.4 µM; hit rate 1.1% among 290,000; in the data active means inhibition above about 16%, passing the limit was not always enough;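 further: cells stimulated with the agonist NPW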
Of the large screens only hits and unclear results are named; the others gave an inactive call. Only some compounds are listed: those with a hit (about 3.7% of all), similar ones and a draw of the others.

Cc1ccc2nsnc2c1S(=O)(=O)N1CCN(C)CC1	none
Cc1ccc(NC2CCCN(C(=O)CSc3ccccn3)C2)cc1C (centres undefined)	none (no result: EP2 antag, EP2 mod, OX1R antag-1, OX1R antag-2, CHO parental Ca)
O=C(NC1CCCCC1)c1ccc([N+](=O)[O-])o1	OX1R antag-1 39.0 (no result: EP2 antag, EP2 mod)
CCC(NC(=S)NCc1ccc(F)cc1)c1ccc(C(C)C)cc1 (centres undefined)	CHO parental Ca 42 (no result: EP2 antag, EP2 mod)
Cc1ccccc1C(=O)N/C(=C/c1ccc(-c2cccnc2Cl)o1)C(=O)NCCCN1CCN(C)CC1	none
Cc1ccccc1NC(=O)C(=O)NCC1CCCN1S(=O)(=O)c1cccs1 (centres undefined)	OX1R antag-1 33.6 (no result: EP2 antag, EP2 mod, GPR7 antagonist)
CCCNC(=O)c1ccc2c(c1)S(=O)(=O)c1ccccc1C2=O	OX1R antag-1 74 (no result: EP2 antag, EP2 mod)
COc1cc2c(cc1OC)-c1cc(=Nc3c(C)cc(C)cc3C)n(C)c(=O)n1CC2	EP2 mod 67 (no result: OX1R antag-1, OX1R antag-2, CHO parental Ca, GPR7 antagonist)
CC(=O)Nc1sc(C)c(C)c1C(=O)OCC(=O)Nc1ccccc1	none (no result: EP2 antag, EP2 mod, GPR7 antagonist)
COc1ccc2[nH]c3c(c2c1)CCN1C(=O)C(CC(=O)NCC24CC5CC(CC(C5)C2)C4)C[C@H](C(=O)N2CCOCC2)[C@@]31C (some centres undefined)	none (no result: EP2 antag, EP2 mod, GPR7 antagonist)
CCc1nc(NC2CCCCC2)c(C#N)c2c1COC(C)(C)C2	EP2 mod 62.2
COc1ccc(CN(Cc2ccccn2)C(=O)CN2C(=O)COc3ccccc32)cc1	none
CN1Cc2sc(NC(=S)NC(=O)c3ccccc3)c(C#N)c2CC1(C)C	OX1R antag-2 40, CHO parental Ca 34
CCOC(=O)N1CCN(C(=O)CN(c2cc(Cl)ccc2OC)S(=O)(=O)c2ccccc2)CC1	none
COc1ccc(CN(C(=O)CN2C(=O)COc3ccccc32)C2CCCC2)c(OC)c1	OX1R antag-1 57.9
CCCc1nnc(NC(=O)C(C)N2C(=O)C3C4C=CC(C4)C3C2=O)s1 (centres undefined)	none
Cc1nc2ccc(S(=O)(=O)Nc3cccc(-c4nc5cccnc5s4)c3C)cc2s1	CHO parental Ca 32
Cc1ccc(C)c(C(=O)N(Cc2nc(-c3ccc(Cl)cc3)no2)C(C)C)c1	CHO parental Ca 35.5
CCOc1nc(CC(C)C)c2c(c1C#N)CC(C)(C)OC2	EP2 mod 61.9
CCOC(=O)C1=C(C)NC(C)=C(C(=O)OCC)C1C(=O)OCC(=O)N1CC(C)OC(C)C1 (centres undefined)	none (no result: EP2 antag, EP2 mod, GPR7 antagonist)
Cc1ccc(S(=O)(=O)NCc2ccc(C(=O)NCCCN3CCN(C)CC3)cc2)cc1	none
CCCn1cccc(C(=O)Nc2ccc(OC)cc2)c1=O	none (no result: EP2 antag, EP2 mod)
O=C1CN(C(=O)COC(=O)c2ccc([N+](=O)[O-])s2)c2ccccc2N1	OX1R antag-1 45.0 (no result: EP2 antag, EP2 mod, GPR7 antagonist)
N#Cc1nc(COc2ccc(Br)cc2)oc1N1CCN(Cc2ccccc2)CC1	GPR7 antagonist 29 (no result: OX1R antag-1, OX1R antag-2, CHO parental Ca)
Cn1c(=O)c2c(ncn2CN2CCN(Cn3cnc4c3c(=O)n(C)c(=O)n4C)CC2)n(C)c1=O	EP2 antag 45.9 (no result: OX1R antag-1, OX1R antag-2, CHO parental Ca, GPR7 antagonist)
CCN(CC)c1ccc(/C=N/Nc2nc3ccccc3[nH]2)c(O)c1	EP2 antag 61.2
CN(C)S(=O)(=O)c1cccc(N=C2SCCN2Cc2ccccc2)c1	CHO parental Ca 40
CCCCn1c(-c2nonc2N)nc2ccccc21	none
Cc1ccc(S(=O)(=O)/N=C(/NC(=S)Nc2ccccc2)c2ccccc2)cc1	none
Cc1ccc2nc(-c3ccccc3)c(-c3ccccc3)nc2c1	EP2 mod 61
COc1ccc2ccccc2c1C(O)c1nccn1C (centres undefined)	OX1R antag-1 64
COc1cc(C2C(S(=O)(=O)c3ccccc3)CON2C)ccc1OCc1ccc(F)cc1 (centres undefined)	none
COC(=O)C1=C(C(=O)c2ccccc2)C(c2cccs2)n2nnnc2N1 (centres undefined)	none
COc1cccc(/C=N/c2sc(Cc3ccccc3)c(C)c2C(N)=O)c1O	none
O=[N+]([O-])c1cnn2cc(Br)cnc12	OX1R antag-1 74
O=C(Nc1cccc2c1CCCC2)c1ccccc1Br	CHO parental Ca 44.5 (no result: EP2 antag, EP2 mod)
CC(C)CNC(=O)c1ccccc1NC(=O)c1ccccc1N(C)S(=O)(=O)c1ccccc1	OX1R antag-1 68.9
O=C(NCC1CCCO1)c1cc2c([nH]c3ccccc32)c(-c2cccc(Cl)c2)n1 (centres undefined)	OX1R antag-1 50 (no result: EP2 antag, EP2 mod)
Cc1nn(-c2cccc(Cl)c2)c2c1C(c1ccsc1)C(C#N)=C(N)O2 (centres undefined)	none (no result: OX1R antag-1, OX1R antag-2, CHO parental Ca, GPR7 antagonist)
O=S(=O)(Nc1ncccn1)c1ccc(NC(=S)NCCc2ccccc2)cc1	none
CCOc1cc(/C=N/NC(N)=S)cc(Br)c1OCc1ccccc1C	EP2 mod 63
O=C(Nc1nc2c(Cl)ccc(Cl)c2s1)c1ccco1	EP2 antag 70
COc1ccc(OC)c(NC(=O)c2cc(-c3cc(C)cc(C)c3O)n[nH]2)c1	OX1R antag-1 62 (no result: EP2 antag, EP2 mod)
CCOC(=O)C1=C(C)N(C[C@@H]2CC[C@@H](Cc3ccc(-c4ccccc4)cc3)O2)C(=O)NC1c1ccc(-c2ccccc2)cc1 (some centres undefined)	none (no result: EP2 antag, EP2 mod, GPR7 antagonist)
CCC(C)c1ccc(NC(=S)NCCn2cc(Br)cn2)cc1 (centres undefined)	none
O=C(NC1(C(F)(F)F)NC(=O)N(C2CCCCC2)C1=O)C1CC1 (centres undefined)	none
CCc1nccn1C(=O)c1cnn2c(C(F)F)cc(-c3ccccc3)nc12	OX1R antag-1 66
CSc1nc(C)cc(Nc2ccc(O)c(CN3CCCCC3)c2)n1	EP2 antag 45 (no result: OX1R antag-1, OX1R antag-2, CHO parental Ca, GPR7 antagonist)
NC(=O)C1Cc2ccccc2CN1C(=O)c1cc(C2CC2)nn1-c1ccccc1 (centres undefined)	none (no result: EP2 antag, EP2 mod, GPR7 antagonist)
COC(=O)C(Cc1ccc(OC(=O)c2ccc(Cl)cc2)cc1)N1Cc2ccccc2C1=O (centres undefined)	OX1R antag-2 41, CHO parental Ca 53
Cc1ccc2c(c1)N(CC(=O)NCC1CCCO1)C(=O)C(C)O2 (centres undefined)	none
CN(C)CCCN(C(=O)c1ccc(S(=O)(=O)N2CCc3ccccc32)cc1)c1nc2c(Cl)cccc2s1	none (no result: EP2 antag, EP2 mod)
CCOC(=O)c1[nH]c2ccccc2c1NC(=O)c1nonc1C	none
O=C(Nc1nnc(-c2ccco2)o1)c1ccc([N+](=O)[O-])s1	OX1R antag-1 66.0
CN1CCc2cccc3c2C1Cc1ccc(O)c(O)c1-3 (centres undefined)	EP2 antag 60.0
CCCc1cc(C(=O)OC)c(NC(=O)CCCC(=O)O)s1	none
NC(=O)Cn1cc(/C=N\NS(=O)(=O)c2ccc(F)cc2)c2ccccc21	none (no result: EP2 antag, EP2 mod)
CCOCCCn1c(C)nc2c(c1=O)c1nc3ccccc3nc1n2-c1ccc(C)cc1	none
CCc1cccc(NS(=O)(=O)c2ccc3c(c2)NC(=O)C(C)S3)c1 (centres undefined)	CHO parental Ca 52.9 (no result: EP2 antag, EP2 mod)
CSCC[C@@H](C(=O)O)N1Cc2ccccc2C1=O	none (no result: GPR7 antagonist)
Cc1ccc(C(C(=O)NC2CCCCC2)N(Cc2ccco2)C(=O)Cc2cccs2)cc1 (centres undefined)	EP2 mod 62 (no result: OX1R antag-1, OX1R antag-2, CHO parental Ca, GPR7 antagonist)
